Experimental findings from ChEMBL document CHEMBL1124363, “Photoaffinity, biotinyl, and iodo analogues as probes for vasotocin receptors” (1989) are described below.

Assay [1] is described as follows: Effective concentration of compound for half-maximal response in hydroosmotic toad bladder assay. The assay is classed as functional. The note with it: Amphibia; read-out: ED50 (the source's name). The gist of the method: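 Toad hemibladders filled with Ringer's fluid diluted to half-strength with distilled water. Net osmotic water flux across the bladder wall measured gravimetrically by the Bentley method. ED-50 taken as the concentration giving a half-maximal water flow response.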

The species entered for assay [2] is Rattus norvegicus. The assay is described as follows: Antidiuretic activity of compound was assayed on water-loaded rats. Type of assay: functional, Urine.
The subject of assay [3] is Rattus norvegicus. As to the kind of experiment: Pressor activity of compound was assayed on urethane-anesthetized, phenoxybenzamine-treated rats. The assay is classed as functional. More on the design: unit not given here.

SMILES strings stand for the structures. Where a SMILES comes first, the peptide text is derived from it. Bridges are numbered along the chain shown (N, C = ends). [ ]: non-standard residue; d: D form. The star is where a group is joined. Biotin = O=C1N[C@H]2[C@H](CS[C@H]2CCCCC(=O)*)N1; Phe(4-NH2) = Nc1ccc(C[C@H](N)C(=O)O)cc1; Mpa = O=C(O)CCS

Consider `CC[C@H](C)[C@@H]1NC(=O)[C@H](Cc2ccc(O)cc2)NC(=O)[C@@H](N)CSSC[C@@H](C(=O)N2CCC[C@H]2C(=O)N[C@@H](CCCN=C(N)N)C(=O)N[C@@H](Cc2ccc(O)cc2)C(N)=O)NC(=O)[C@H](CC(N)=O)NC(=O)[C@H](CCC(N)=O)NC1=O` (HELM PEPTIDE1{C.Y.I.Q.N.C.P.R.Y.[am]}$PEPTIDE1,PEPTIDE1,1:R3-6:R3$$$V2.0), for which the EC50 in assay [1] was 0.49 nM. Also, in the assay filed under Rattus norvegicus [2], the Antidiuretic activity turned out to be 25 U/mg. The molecule also returned a Pressor activity in the assay with Rattus norvegicus [3] of 0.
Taken in the same sequence, the figures for `CC[C@H](C)[C@@H]1NC(=O)[C@H](Cc2ccc(O)cc2)NC(=O)CCSSC[C@@H](C(=O)N2CCC[C@H]2C(=O)N[C@@H](CCCN=C(N)N)C(=O)N[C@@H](Cc2ccc(N)cc2)C(N)=O)NC(=O)[C@H](CC(N)=O)NC(=O)[C@H](CCC(N)=O)NC1=O` (HELM PEPTIDE1{[O=C(CCS[*:3])[*:2]].Y.I.Q.N.C.P.R.[Nc1ccc(C[C@H](N[*:1])C(=O)[*:2])cc1].[am]}$PEPTIDE1,PEPTIDE1,1:R3-6:R3$$$V2.0) were 0.13 nM, 66 U/mg and 0.
The corresponding values for `CC[C@H](C)[C@@H]1NC(=O)[C@H](Cc2ccccc2)NC(=O)[C@@H](N)CSSC[C@@H](C(=O)N2CCC[C@H]2C(=O)N[C@@H](CCCN=C(N)N)C(=O)N[C@@H](Cc2ccc(O)cc2)C(N)=O)NC(=O)[C@H](CC(N)=O)NC(=O)[C@H](CCC(N)=O)NC1=O` (HELM PEPTIDE1{C.F.I.Q.N.C.P.R.Y.[am]}$PEPTIDE1,PEPTIDE1,1:R3-6:R3$$$V2.0) are 2.1 nM, 2.8 U/mg and 0.
For the molecule `CC[C@H](C)[C@@H]1NC(=O)[C@H](Cc2ccc(O)cc2)NC(=O)CCSSC[C@@H](C(=O)N2CCC[C@H]2C(=O)N[C@@H](CCCN=C(N)N)C(=O)N[C@@H](Cc2ccc(N=[N+]=[N-])cc2)C(N)=O)NC(=O)[C@H](CC(N)=O)NC(=O)[C@H](CCC(N)=O)NC1=O` (HELM PEPTIDE1{[O=C(CCS[*:3])[*:2]].Y.I.Q.N.C.P.R.[[N-]=[N+]=Nc1ccc(C[C@H](N[*:1])C(=O)[*:2])cc1].[am]}$PEPTIDE1,PEPTIDE1,1:R3-6:R3$$$V2.0), the EC50 in assay [1] was 0.09 nM. The molecule also yielded an Antidiuretic activity in the assay listed under Rattus norvegicus [2] of 40 U/mg.
Taken in the same sequence, the figures for `CC[C@H](C)[C@@H]1NC(=O)[C@H](Cc2ccc(O)cc2)NC(=O)CCSSC[C@@H](C(=O)N2CCC[C@H]2C(=O)N[C@@H](CCCN=C(N)N)C(=O)N[C@@H](Cc2ccc(NC(=O)CCCC[C@@H]3SC[C@@H]4NC(=O)N[C@@H]43)cc2)C(N)=O)NC(=O)[C@H](CC(N)=O)NC(=O)[C@H](CCC(N)=O)NC1=O` ([Mpa]YIQNCPR[Phe(4-NH2)](Biotin)-NH2; disulfide 1-6) were 12 nM and 23 U/mg.
Take `CC[C@H](C)[C@@H]1NC(=O)[C@H](Cc2ccccc2)NC(=O)[C@@H](N)CSSC[C@@H](C(=O)N2CCC[C@H]2C(=O)N[C@@H](CCCN=C(N)N)C(=O)N[C@@H](Cc2ccc(O)c(I)c2)C(N)=O)NC(=O)[C@H](CC(N)=O)NC(=O)[C@H](CCC(N)=O)NC1=O` (HELM PEPTIDE1{C.F.I.Q.N.C.P.R.[O=C([C@H](Cc1ccc(O)c(I)c1)N[*:1])[*:2]].[am]}$PEPTIDE1,PEPTIDE1,1:R3-6:R3$$$V2.0): in assay [1], the EC50 is 2.5 nM. The molecule also displayed an Antidiuretic activity in the assay listed under Rattus norvegicus [2] of 0.41 U/mg.
Take `CC[C@H](C)[C@@H]1NC(=O)[C@H](Cc2ccc(O)cc2)NC(=O)[C@@H](N)CSSC[C@@H](C(=O)N2CCC[C@H]2C(=O)N[C@@H](CCCN=C(N)N)C(=O)NCC(N)=O)NC(=O)[C@H](CC(N)=O)NC(=O)[C@H](CCC(N)=O)NC1=O` [VASOTOCIN] (HELM PEPTIDE1{C.Y.I.Q.N.C.P.R.G.[am]}$PEPTIDE1,PEPTIDE1,1:R3-6:R3$$$V2.0): the EC50 in assay [1] stood at 0.022 nM. The molecule also gave an Antidiuretic activity in the assay filed under Rattus norvegicus [2] of 231 U/mg. Also, in the assay with Rattus norvegicus [3], the Pressor activity came to 160.
